Data from ChEMBL document CHEMBL2069286, “Discovery and biological evaluation of novel 4-amino-2-phenylpyrimidine derivatives as potent and orally active GPR119 agonists” (Bioorg Med Chem, 2012).
Calls of active or inactive are those of the source. No cut-off for these calls is given here.

What was measured:
[1] = biological target: T1, Glucose-dependent insulinotropic receptor (Homo sapiens) (UniProt Q8TDV5); assay: Agonist activity at human GPR119 expressed in HEK293 cells assessed as stimulation of cAMP level incubated for 6 hrs by luciferase activity based luminometry; type: functional, cell-based
T1 sequence (whole entry): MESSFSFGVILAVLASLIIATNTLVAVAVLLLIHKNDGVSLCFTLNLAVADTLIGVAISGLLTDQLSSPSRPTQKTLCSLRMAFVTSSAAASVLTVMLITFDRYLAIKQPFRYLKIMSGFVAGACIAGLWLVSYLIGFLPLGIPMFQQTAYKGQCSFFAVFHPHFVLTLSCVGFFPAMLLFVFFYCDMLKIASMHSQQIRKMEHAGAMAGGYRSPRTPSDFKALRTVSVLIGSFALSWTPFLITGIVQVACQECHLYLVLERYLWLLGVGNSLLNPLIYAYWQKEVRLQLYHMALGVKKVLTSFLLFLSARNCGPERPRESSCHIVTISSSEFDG
Summary of the method: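 HEK293 cells stably expressing human GPR119 plus pCRE-luciferase reporter; 2.5×10^4 cells/well, overnight at 37 °C in 5% CO₂, then compound (DMSO) at 0.01–10 μM for 6 h. Lysis in 0.2% Triton X-100/PBS pH 7.4, luminometer read of luciferase. Triplicates per concentration. EC = concentration matching the response of reference agonist at 10 μM.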

[2] = biological target: T1, Glucose-dependent insulinotropic receptor (Homo sapiens); assay: Intrinsic activity at human GPR119 expressed in HEK293 cells assessed as stimulation of cAMP level at 10 uM incubated for 6 hrs by luciferase activity based luminometry relative to 10 uM 2-(2-(4-bromophenyl)-6-methylpyrimidin-4-ylamino)ethanol; type: functional, cell-based
Summary of the method: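 Same HEK293 hGPR119/pCRE-luciferase system with 6 h exposure, lysis in 0.2% Triton X-100/PBS and luciferase read, triplicate wells. Test compound at 10 μM; response expressed as % of the luciferase signal given by the reference agonist at 10 μM.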

Mus musculus [3] = assay: Antihyperglycemic activity in ICR mouse assessed as reduction in glucose levels at 3 mg/kg, po dosed post overnight fasting by oral glucose tolerance test; type: functional; set-up: scale not given: the % may be the effect or the level left
Summary of the method: (§1)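 Eight-week-old male ICR mice, fasted overnight, dosed orally with compound in 0.5% methylcellulose or vehicle alone. Oral glucose 2 g/kg given 10 min later. Tail-vein blood taken 30 min after glucose, and glucose measured by Glucose CII test.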

Cytochrome P450 1A2 = biological target: T2, Cytochrome P450 1A2 (Homo sapiens, UniProt P05177); assay: Inhibition of CYP1A2; type: ADME
T2 sequence (P05177 whole entry): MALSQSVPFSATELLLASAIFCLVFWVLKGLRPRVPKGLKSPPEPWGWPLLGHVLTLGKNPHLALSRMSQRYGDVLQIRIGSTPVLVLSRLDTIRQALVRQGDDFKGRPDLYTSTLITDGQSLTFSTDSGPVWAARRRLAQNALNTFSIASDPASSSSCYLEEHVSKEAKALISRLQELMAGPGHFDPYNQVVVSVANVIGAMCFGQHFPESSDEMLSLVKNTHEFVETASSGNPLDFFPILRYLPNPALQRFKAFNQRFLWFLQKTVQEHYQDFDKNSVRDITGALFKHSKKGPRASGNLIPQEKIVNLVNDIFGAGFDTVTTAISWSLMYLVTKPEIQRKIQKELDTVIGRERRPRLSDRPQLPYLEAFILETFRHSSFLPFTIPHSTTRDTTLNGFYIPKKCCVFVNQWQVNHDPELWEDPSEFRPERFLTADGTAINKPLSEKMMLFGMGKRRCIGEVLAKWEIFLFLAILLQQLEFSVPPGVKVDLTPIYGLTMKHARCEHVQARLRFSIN

Mus musculus [4] = assay: Antidiabetic activity in kk/Ay mouse assessed as reduction in plasma insulin at 3 mg/kg, po once daily for week; type: functional, organism-based; set-up: dose 3 mg/kg
Summary of the method: (§2)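 Eight-week-old male kk/Ay mice, n = 8 per group, dosed orally once daily for one week at 3 mg/kg, with 0.5% methylcellulose vehicle group. Fed-state tail-vein blood for glucose (Glucose CII), insulin and triglyceride (Triglyceride E-test). Pancreas weighed, homogenized, extracted with acid-ethanol, spun 10 min at 3000 g, supernatant insulin assayed. Mean ± SE; Dunnett's test.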

Mus musculus [5] = assay: Antidiabetic activity in kk/Ay mouse assessed as reduction in plasma triglyceride level at 3 mg/kg, po once daily for week by Triglyceride E-test; type: functional, organism-based; set-up: dose 3 mg/kg; summary of the method: as §2
Mus musculus [6] = assay: Antidiabetic activity in kk/Ay mouse assessed as reduction in blood glucose at 3 mg/kg, po once daily for week by Glucose cII test; type: functional, organism-based; set-up: dose 3 mg/kg; summary of the method: as §2
[7] = Stability in human liver microsomes; type: ADME, Microsome; settings: read-out: Stability
Mus musculus [8] = assay: Antihyperglycemic activity in ICR mouse assessed as reduction in glucose levels at 1 mg/kg, po dosed post overnight fasting by oral glucose tolerance test; type: functional; set-up: scale not given: the % may be the effect or the level left; summary of the method: as §1
[9] = Half life in mouse at 1 mg/kg, iv; type: ADME, organism-based; set-up: dose 1 mg/kg, route intravenous; settings: in vivo
[10] = Oral bioavailability in mouse at 3 mg/kg; type: ADME, organism-based; settings: in vivo
[11] = Total clearance in mouse at 1 mg/kg, iv; type: ADME, organism-based; set-up: dose 1 mg/kg, route intravenous; settings: in vivo
[12] = Tmax in mouse at 3 mg/kg, po; type: ADME, organism-based; set-up: dose 3 mg/kg, route oral; settings: in vivo
[13] = Tmax in monkey at 3 mg/kg, po; type: ADME, organism-based, Macaca mulatta; set-up: dose 3 mg/kg, route oral; settings: rhesus monkey, in vivo
Mus musculus [14] = assay: Antidiabetic activity in kk/Ay mouse assessed as improvement in pancreatic insulin level at 3 mg/kg, po once daily for week
[15] = Oral bioavailability in monkey at 3 mg/kg; type: ADME, organism-based, Macaca mulatta; settings: rhesus monkey, in vivo
[16] = Volume of distribution at steady state in mouse at 1 mg/kg, iv; type: ADME, organism-based; set-up: dose 1 mg/kg, route intravenous; settings: in vivo, read-out: Vdss
[17] = Half life in monkey at 1 mg/kg, iv; type: ADME, organism-based, Macaca mulatta; set-up: dose 1 mg/kg, route intravenous; settings: rhesus monkey, in vivo
[18] = Total clearance in monkey at 1 mg/kg, iv; type: ADME, organism-based, Macaca mulatta; set-up: dose 1 mg/kg, route intravenous; settings: rhesus monkey, in vivo
[19] = Volume of distribution at steady state in monkey at 1 mg/kg, iv; type: ADME, organism-based, Macaca mulatta; set-up: dose 1 mg/kg, route intravenous; settings: rhesus monkey, in vivo, read-out: Vdss
Mus musculus [20] = assay: Antihyperglycemic activity in ICR mouse assessed as reduction in glucose levels at 10 mg/kg, po dosed post overnight fasting by oral glucose tolerance test; type: functional; set-up: scale not given: the % may be the effect or the level left

SMILES | EC [1] [µM] | Intrinsic activity [2] | Activity (Mus musculus [3]) | IC50 (Cytochrome P450 1A2) [µM] | also measured
Cc1cc(NCCc2ccc[n+]([O-])c2)nc(-c2ccc(Cl)cc2)n1 | 0.7 | 376% | – | – | –
Cc1cc(NCCc2cc[nH]c(=O)c2)nc(-c2ccc(Br)c(F)c2)n1 | 0.021 | 617% | 10% | – | –
Cc1cc(NC[C@@H](O)CO)nc(-c2ccc(Br)c(F)c2)n1 | 1.2 | 346% | – | 1.7 | –
Cc1cc(NCCc2ccc[n+]([O-])c2)nc(-c2ccc(Cl)c(F)c2)n1 | 0.33 | 450% | 25% | – | –
CCc1cc(NCCc2cc[nH]c(=O)c2)nc(-c2cc(F)c(Cl)cc2F)n1 | 0.013 | 578% | 25% | – | –
Cc1cc(NCCc2ccc[n+]([O-])c2)nc(-c2ccc(Br)c(F)c2)n1 | 0.22 | 573% | 30% | – | –
CCc1ccc(CCOc2ccc(CC3SC(=O)NC3=O)cc2)nc1 (configuration not stated) | – | – | – | – | Activity (Mus musculus [4]): Active; Activity (Mus musculus [5]): Active; Activity (Mus musculus [6]): Active
Cc1cc(NC[C@H](O)CO)nc(-c2ccc(Br)c(F)c2)n1 | 2.3 | 257% | – | – | –
CCc1cc(NC[C@@H](O)CO)nc(-c2ccc(Cl)c(F)c2)n1 | 0.39 | 266% | – | 2.1 | CLint scaled [7]: 236 mL/min/kg; Activity (Mus musculus [8]): 24%
Cc1cc(NCCc2ccc[n+]([O-])c2)nc(-c2ccc(Br)cc2F)n1 | 1.5 | 268% | 19% | – | –
CCc1cc(NC[C@@H](O)CO)nc(-c2cc(F)c(Cl)cc2F)n1 | 0.28 | 497% | – | 35 | Activity (Mus musculus [4]): Active; half-life [9]: 2.2 h; Activity (Mus musculus [5]): Active; bioavailability [10]: 86%; clearance [11]: 35.9 mL/min/kg; Activity (Mus musculus [6]): Active; Tmax [12]: 6 min; Tmax [13]: 2.2 h; Activity (Mus musculus [14]): Active; bioavailability [15]: 51%; Vd [16]: 6.9 L/kg; half-life [17]: 4.6 h; clearance [18]: 12 mL/min/kg; CLint scaled [7]: < 20 mL/min/kg; Activity (Mus musculus [8]): 25%; Vd [19]: 4.7 L/kg
Cc1cc(NCCc2ccc[n+]([O-])c2)nc(-c2cc(F)c(Cl)cc2F)n1 | 0.21 | 536% | 27% | 3.7 | –
Cc1cc(NCCc2ccc[n+]([O-])c2)nc(-c2cc(F)c(Br)c(F)c2)n1 | 0.34 | 493% | 15% | – | –
Cc1cc(NCCc2ccc[n+]([O-])c2)nc(-c2ccccc2)n1 | – | inactive | – | – | –
Cc1cc(NCCc2ccc[n+]([O-])c2)nc(-c2ccc(Cl)c(Cl)c2)n1 | 0.72 | 430% | 15% | – | –
CCc1cc(NC[C@@H](O)CO)nc(-c2cc(F)c(Br)cc2F)n1 | 0.22 | 391% | – | 25 | Activity (Mus musculus [8]): 19%
CCc1cc(NC[C@@H](O)CO)nc(-c2ccc(Br)c(F)c2)n1 | 0.19 | 284% | – | 1.5 | CLint scaled [7]: 168 mL/min/kg; Activity (Mus musculus [8]): 23%
Cc1cc(NCCc2cc[nH]c(=O)c2)nc(-c2cc(F)c(Cl)cc2F)n1 | 0.0069 | 722% | 21% | – | –
Cc1cc(NCCc2ccc[n+]([O-])c2)nc(-c2cc(F)c(Br)cc2F)n1 | 0.11 | 588% | 23% | 7.2 | –
Cc1cc(NCCc2ccc[n+]([O-])c2)nc(-c2ccc(Br)cc2)n1 | 1.2 | 325% | inactive | – | Activity (Mus musculus [20]): 38%
Cc1cc(NCCc2cc[nH]c(=O)c2)nc(-c2cc(F)c(Br)cc2F)n1 | 0.017 | 1080% | 23% | – | –
CCc1cc(NC[C@H](O)CO)nc(-c2ccc(Br)c(F)c2)n1 | 0.59 | 283% | – | 1.6 | Activity (Mus musculus [8]): 16%
